Reference: ChEMBL document CHEMBL1130253 (J Med Chem, 1997)

Experiments:
CCRF-CEM = experiment: Concentration required to inhibit against HIV strain IIIB in CEM cell; type: functional; conditions: Homo sapiens, read-out: ED50 (the source's name)
[1] = Oral bioavailability (50 mg/kg) in rat; type: ADME, organism-based; conditions: in vivo
Procedure, shortened: (§1)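 Male Sprague-Dawley rats (n = 3), beagle dogs (1M/1F), female cynomolgus monkeys and marmosets (1M/1F). Dosed 12.5–25 mg/kg iv or 25–50 mg/kg oral in 5% dextrose, or propylene glycol:water 50:50 for marmosets. Fasted groups fasted overnight. Venous blood sampled predose to 48 h. Plasma stored at -20 °C, extracted and assayed by HPLC-UV. Mean (SD) reported for rats.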

[2] = The maximum time for retention (400 mg) administered orally in human; conditions: in vivo, po
[3] = The maximum time for retention (12.5 mg/kg) administered intravenously in marmoset; type: ADME, organism-based; conditions: callithrix, in vivo, iv; procedure, shortened: as §1
[4] = The maximum plasma concentration (12.5 mg/kg) administered intravenously in monkey; type: ADME, organism-based; parameters: dose 12.5 mg/kg, route intravenous; conditions: simiiformes, iv; procedure, shortened: as §1
[5] = The area under curve (25 mg/kg) administered orally in monkey; type: ADME, organism-based; conditions: simiiformes, in vivo, po; procedure, shortened: as §1
[6] = The area under curve (50 mg/kg) administered orally in rat; type: ADME, organism-based; conditions: in vivo, po; procedure, shortened: as §1
[7] = Elimination rate constant of the compound(25 mg/kg) administered intravenously in rat; type: ADME, organism-based; conditions: in vivo, iv, read-out: T1/2 el (converted); procedure, shortened: as §1
[8] = Oral bioavailability (50 mg/kg) in fasted rat; type: ADME, organism-based; conditions: in vivo; procedure, shortened: as §1
[9] = Elimination rate constant of the compound(15 mg/kg) administered intravenously in dog; type: ADME, organism-based, Canis lupus familiaris; conditions: in vivo, iv, read-out: T1/2 el (converted); procedure, shortened: as §1
[10] = The area under curve (12.5 mg/kg) administered intravenously in marmoset; type: ADME, organism-based; conditions: callithrix, in vivo, iv; procedure, shortened: as §1
Homo sapiens [11] = experiment: The area under curve (800 mg/kg) administered orally in humans; type: ADME, organism-based; conditions: in vivo, po
Procedure, shortened: (§2)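 Healthy human volunteers given single oral doses of 100–800 mg with food. Plasma PK parameters reported as mean ± SD of four subjects per dose. Tmax reported as median.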

[12] = The area under curve (400 mg/kg) administered orally in humans; type: ADME, organism-based; conditions: human, in vivo, po; procedure, shortened: as §2
[13] = The area under curve (50 mg/kg) administered orally in fasted rat; type: ADME, organism-based; conditions: in vivo, po; procedure, shortened: as §1
[14] = The maximum time for retention (25 mg/kg) administered orally in marmoset; type: ADME, organism-based; conditions: callithrix, in vivo, po
Procedure, shortened: (§3)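 Plasma pharmacokinetics in male Sprague-Dawley rats (n = 3), beagle dogs (1 male, 1 female), female cynomolgus monkeys (2) and marmosets (1 male, 1 female). Single iv (12.5-25 mg/kg) or oral (25-50 mg/kg) dose. Vehicle was 5% dextrose for rat, dog and monkey, and propylene glycol:water (50:50) for marmoset. Venous blood was drawn predose and up to 48 h. Plasma was stored at -20 °C, extracted and assayed by HPLC-UV. Values are means.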

[15] = The area under curve (15 mg/kg) administered intravenously in dog; type: ADME, organism-based, Canis lupus familiaris; conditions: in vivo, iv; procedure, shortened: as §1
[16] = The maximum time for retention (25 mg/kg) administered intravenously in rat; type: ADME, organism-based; conditions: in vivo, iv; procedure, shortened: as §3
[17] = The maximum plasma concentration (200 mg/kg) administered orally in human; type: ADME, organism-based; parameters: route oral; conditions: po; procedure, shortened: as §2
[18] = The maximum time for retention (25 mg/kg) administered orally in monkey; type: ADME, organism-based; conditions: simiiformes, in vivo, po; procedure, shortened: as §3
[19] = Oral bioavailability (25 mg/kg) in marmoset; type: ADME, organism-based; conditions: primates, in vivo; procedure, shortened: as §1
Homo sapiens [20] = experiment: The maximum plasma concentration (800 mg/kg) administered orally in human; type: ADME, organism-based; parameters: route oral; conditions: in vivo, po; procedure, shortened: as §2
[21] = The area under curve (25 mg/kg) administered intravenously in rat; type: ADME, organism-based; conditions: in vivo, iv; procedure, shortened: as §1
[22] = The maximum plasma concentration (400 mg/kg) administered orally in human; type: ADME, organism-based; parameters: route oral; conditions: po; procedure, shortened: as §2
[23] = The maximum plasma concentration (30 mg/kg) administered orally in dog; type: ADME, organism-based, Canis lupus familiaris; parameters: dose 30 mg/kg, route oral; conditions: po; procedure, shortened: as §1
[24] = The area under curve (100 mg/kg) administered orally in humans; type: ADME, organism-based; conditions: human, in vivo, po; procedure, shortened: as §2
[25] = The maximum plasma concentration (25 mg/kg) administered intravenously in rat; type: ADME, organism-based; parameters: dose 25 mg/kg, route intravenous; conditions: iv; procedure, shortened: as §1
[26] = The maximum time for retention (30 mg/kg) administered orally in dog; type: ADME, organism-based, Canis lupus familiaris; conditions: in vivo, po; procedure, shortened: as §3
[27] = The maximum time for retention (15 mg/kg) administered intravenously in dog; type: ADME, organism-based, Canis lupus familiaris; conditions: in vivo, iv; procedure, shortened: as §1
[28] = The maximum time for retention (12.5 mg/kg) administered intravenously in monkey; type: ADME, organism-based; conditions: simiiformes, in vivo, iv; procedure, shortened: as §1
[29] = Oral bioavailability (25 mg/kg) in monkey; type: ADME, organism-based; conditions: primates, in vivo; procedure, shortened: as §1
[30] = Elimination rate constant of the compound(800 mg/kg) administered orally in human; type: ADME, organism-based; conditions: in vivo, po; procedure, shortened: as §2
[31] = The maximum plasma concentration (15 mg/kg) administered intravenously in dog; type: ADME, organism-based, Canis lupus familiaris; parameters: dose 15 mg/kg, route intravenous; conditions: iv; procedure, shortened: as §1
[32] = The area under curve (12.5 mg/kg) administered intravenously in monkey; type: ADME, organism-based; conditions: simiiformes, in vivo, iv; procedure, shortened: as §1
[33] = The area under curve (25 mg/kg) administered orally in marmoset; type: ADME, organism-based; conditions: callithrix, in vivo, po; procedure, shortened: as §1
[34] = Elimination rate constant of the compound(30 mg/kg) administered orally in dog; type: ADME, organism-based, Canis lupus familiaris; conditions: in vivo, po, read-out: T1/2 el (converted); procedure, shortened: as §1
[35] = Elimination rate constant of the compound(400 mg/kg) administered orally in human; type: ADME, organism-based; conditions: in vivo, po, read-out: T1/2 el (converted); procedure, shortened: as §2
[36] = Elimination rate constant of the compound(50 mg/kg) administered orally in fasted rat; type: ADME, organism-based; conditions: in vivo, po, read-out: T1/2 el (converted); procedure, shortened: as §1
[37] = The maximum time for retention (50 mg/kg) administered orally in fasted rat; type: ADME, organism-based; conditions: in vivo, po
Procedure, shortened: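 Male Sprague-Dawley rats (n = 3) were fasted overnight, then given a single oral dose (25-50 mg/kg range) in 5% dextrose. Jugular, femoral or cephalic blood was sampled predose and up to 48 h. Plasma was separated at once, held at -20 °C, extracted and quantified by HPLC with UV detection. Values are the mean of three rats.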

[38] = The maximum time for retention (200 mg) administered orally in human; conditions: in vivo, po
[39] = Elimination rate constant of the compound(12.5 mg/kg) administered intravenously in rmonkey; type: ADME, organism-based; conditions: simiiformes, in vivo, iv, read-out: T1/2 el (converted); procedure, shortened: as §1
[40] = The maximum plasma concentration (100 mg/kg) administered orally in human; type: ADME, organism-based; parameters: route oral; conditions: po; procedure, shortened: as §2
[41] = Elimination rate constant of the compound(25 mg/kg) administered orally in monkey; type: ADME, organism-based; conditions: simiiformes, in vivo, po, read-out: T1/2 el (converted); procedure, shortened: as §1
[42] = The maximum time for retention (100 mg) administered orally in human; conditions: in vivo, po
[43] = The maximum plasma concentration (50 mg/kg) administered orally in fasted rat; type: ADME, organism-based; parameters: dose 50 mg/kg, route oral; conditions: po; procedure, shortened: as §1
[44] = Elimination rate constant of the compound(25 mg/kg) administered orally in marmoset; type: ADME, organism-based; conditions: callithrix, in vivo, po, read-out: T1/2 el (converted); procedure, shortened: as §1
[45] = Oral bioavailability (30 mg/kg) in dog; type: ADME, organism-based, Canis lupus familiaris; conditions: in vivo; procedure, shortened: as §1
[46] = Elimination rate constant of the compound(100 mg) administered orally in human; conditions: in vivo, po, read-out: T1/2 el (converted)
[47] = The maximum plasma concentration (50 mg/kg) administered orally in rat; type: ADME, organism-based; parameters: dose 50 mg/kg, route oral; conditions: po; procedure, shortened: as §1
[48] = The maximum time for retention (50 mg/kg) administered orally in rat; type: ADME, organism-based; conditions: in vivo, po; procedure, shortened: as §3
[49] = The maximum plasma concentration (25 mg/kg) administered orally in monkey; type: ADME, organism-based; parameters: dose 25 mg/kg, route oral; conditions: simiiformes, po; procedure, shortened: as §1
[50] = Elimination rate constant of the compound(12.5 mg/kg) administered intravenously in marmoset; type: ADME, organism-based; conditions: callithrix, in vivo, iv, read-out: T1/2 el (converted); procedure, shortened: as §1
[51] = The maximum plasma concentration (25 mg/kg) administered orally in marmoset; type: ADME, organism-based; parameters: dose 25 mg/kg, route oral; conditions: callithrix, po; procedure, shortened: as §1
[52] = The maximum plasma concentration (12.5 mg/kg) administered intravenously in marmoset; type: ADME, organism-based; parameters: dose 12.5 mg/kg, route intravenous; conditions: callithrix, iv; procedure, shortened: as §1
[53] = The area under curve (30 mg/kg) administered orally in dog; type: ADME, organism-based, Canis lupus familiaris; conditions: in vivo, po; procedure, shortened: as §1
Homo sapiens [54] = experiment: The maximum time for retention (800 mg) administered orally in human; conditions: in vivo, po
[55] = Elimination rate constant of the compound(200 mg/kg) administered orally in human; type: ADME, organism-based; conditions: in vivo, po, read-out: T1/2 el (converted); procedure, shortened: as §2

**Q.** For Cc1c(O)cccc1C(=O)N[C@@H](CSc1ccc2ccccc2c1)[C@H](O)Cc1ccccc1C(=O)NC(C)(C)C, which EC50 (CCRF-CEM) is on record?
**A.** 970 nM

**Q.** What does the source list for CS(=O)(=O)O.Cc1c(O)cccc1C(=O)N[C@@H](CSc1ccccc1)[C@H](O)CN1C[C@H]2CCCC[C@H]2C[C@H]1C(=O)NC(C)(C)C [NELFINAVIR MESYLATE]?
**A.** bioavailability [1]: 43%; Tmax [2]: 4 h; Tmax [3]: 4.8 min; Cmax [4]: 7990 ng/mL; AUC [5]: 6290 ng·h/mL; AUC [6]: 6090 ng·h/mL; half-life [7]: 1.26 h; bioavailability [8]: 29%; half-life [9]: 1.18 h; AUC [10]: 6630 ng·h/mL; AUC (Homo sapiens [11]): 22200 ng·h/mL; AUC [12]: 7560 ng·h/mL; AUC [13]: 4040 ng·h/mL; Tmax [14]: 1 h; AUC [15]: 11200 ng·h/mL; Tmax [16]: 3.6 min; Cmax [17]: 439 ng/mL; Tmax [18]: 3 h; bioavailability [19]: 10%; Cmax (Homo sapiens [20]): 3163 ng/mL; AUC [21]: 7010 ng·h/mL; Cmax [22]: 1580 ng/mL; Cmax [23]: 1220 ng/mL; AUC [24]: 1250 ng·h/mL; Cmax [25]: 12700 ng/mL; Tmax [26]: 3 h; Tmax [27]: 4.8 min; Tmax [28]: 4.8 min; EC50 (CCRF-CEM): 14 nM; bioavailability [29]: 9%; T1/2 el [30]: 3.37 h; Cmax [31]: 11900 ng/mL; AUC [32]: 10400 ng·h/mL; AUC [33]: 2890 ng·h/mL; half-life [34]: 7.72 h; half-life [35]: 2.28 h; half-life [36]: 1.07 h; Tmax [37]: 1.39 h; Tmax [38]: 3 h; half-life [39]: 1.47 h; Cmax [40]: 313 ng/mL; half-life [41]: 3 h; Tmax [42]: 3 h; Cmax [43]: 1470 ng/mL; half-life [44]: 2.04 h; bioavailability [45]: 35%; half-life [46]: 1.72 h; Cmax [47]: 1340 ng/mL; Tmax [48]: 2.82 h; Cmax [49]: 1590 ng/mL; half-life [50]: 1.23 h; Cmax [51]: 840 ng/mL; Cmax [52]: 5670 ng/mL; AUC [53]: 13300 ng·h/mL; T max (Homo sapiens [54]): 3.5 h; half-life [55]: 2.21 h
